Experimental data from ChEMBL document CHEMBL3351368, “Biphenyl-4-carboxylic acid [2-(1H-indol-3-yl)-ethyl]-methylamide (CA224), a nonplanar analogue of fascaplysin, inhibits Cdk4 and tubulin polymerization: evaluation of in vitro and in vivo anticancer activity” (J Med Chem, 2014).
Active and inactive are the calls of the source.

How the values were obtained:
NCI-H358 = experiment: Cell cycle arrest in human NCI-H358 cells assessed as accumulation of cells at S phase at IC50 concentration after 18 hrs by flow cytometry in presence of […] uM hydroxyurea for 18 hrs (reference value: 12%); assay type: functional
MiaPaCa = experiment: Induction in Cdk1 level in p53His273 mutant, pRb+ human MiaPaCa cells at IC50 concentration after 48 hrs by Western blot analysis; assay type: functional
Mus musculus = experiment: Toxicity in human NCI-H460 cells xenografted in SCID mouse at 100 mg/kg, ip relative to untreated control; assay type: organism-based; design: dose 100 mg/kg, route intraperitoneal; conditions: in vivo
Outline: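 SCID female mice, 15-24 g, 6-8 weeks old, received 5.3 × 10^6 NCI-H460 cells subcutaneously on the dorsal side. Randomized at 4-6 mm tumors (about 6 days) into groups of 6 or 7, then dosed intraperitoneally for 9 consecutive days. Body weight recorded daily as percent of the start-of-treatment weight; >10% drop counted significant, >20% highly significant.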

NCI-H1299 = experiment: Cell cycle arrest in human NCI-H1299 cells assessed as accumulation of cells at G2/M phase at IC50 concentration after 24 hrs by flow cytometry (reference value: 18%); assay type: functional
Tubulin (Homo sapiens) = Tubulin (Homo sapiens) (UniProt P68371+Q9H4B7+P0DPH7+P68366+Q13509+Q71U36+P04350+Q3ZCM7+P07437+P68363+Q9BQE3+Q6PEY2+Q13885+Q9BVA1+Q9BUF5); experiment: Inhibition of tubulin polymerization in p53+, pRb+ human A549 cells assessed as paclitaxel-mediated polymerization treated followed by compound treatment measured after 30 mins by Western blot analysis; assay type: cell-based
[1] = Growth inhibition of mouse BNL-SVA.8 cells after 48 hrs by MTT assay; assay type: functional
Outline: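 MTT cell proliferation assay. IC50 (µM) was defined as the concentration giving 50% inhibition of cell growth.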

[2] = Cell cycle arrest in mouse BNL-SVA.8 cells assessed as accumulation of cells at subG1 phase at IC70 concentration after 48 hrs by flow cytometry; assay type: functional
Outline: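 Normal (BNL CL2) and SV40 large T-antigen transformed (BNL SV A.8) mouse embryonic hepatic cells were treated at IC50 or IC70 concentration for 48 h. Analysis was by FACS, with apoptosis taken as % cells in the sub-G1 peak. Untreated cells served as control.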

[3] = Cell cycle arrest in SV-40 large T-antigen transformed human WI38 cells assessed as accumulation of cells at subG1 phase by flow cytometry; assay type: functional, cell-based; conditions: WI-38

**Q.** With CN(CCc1c[nH]c2ccccc12)C(=O)c1ccc(-c2ccccc2)cc1 as the compound, how does the Activity (NCI-H358) read?
**A.** The Activity was 10%.

**Q.** What about the Activity (MiaPaCa) of the same compound?
**A.** Its Activity is “Active”.

**Q.** And the Activity (Mus musculus)?
**A.** The Activity was “Non-toxic”.

**Q.** And the Activity (NCI-H1299)?
**A.** Its Activity is 71%.

**Q.** What about the inhibition (Tubulin (Homo sapiens)) of the same compound?
**A.** The inhibition was “Dose-dependent effect”.

**Q.** What about the IC50 [1] of the same compound?
**A.** Its IC50 is 3.8 µM.

**Q.** What about the Activity [2] of the same compound?
**A.** The Activity was 44%.

**Q.** What about the Activity [3] of the same compound?
**A.** Its Activity is “Active”.
